Measurements from ChEMBL document CHEMBL1152649, “Synthesis, cytotoxicity and human telomerase inhibition activities of a series of 1,2-heteroannelated anthraquinones and anthra[1,2-d]imidazole-6,11-dione homologues” (2009).

Legend:
Type in all cases: functional
BT-549 [1] = assay: Antiproliferative activity against human BT549 cells assessed as cell growth at 10 uM; conditions: read-out: Activity
How it was run: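 NCI 60 cell line panel, single-dose screen (10^-5 M) run by the developmental therapeutics program protocol. Results are given as growth percent of treated cells relative to untreated control cells for each line.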

KM12 = assay: Growth inhibition of human KM12 cells
How it was run: (§1)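 NCI 60 cancer cell line screen run per the Developmental Therapeutics Program protocol. Dose–response curves were plotted against log10 drug concentration for each cell line within its subpanel, and mean graph midpoint values were calculated.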

HCC 2998 = assay: Growth inhibition of human HCC2998 cells; how it was run: as §1
M14 = assay: Growth inhibition of human M14 cells; how it was run: as §1
MDA-MB-435 = assay: Growth inhibition of human MDA-MB-435 cells; how it was run: as §1
UACC-62 = assay: Growth inhibition of human UACC62 cells
How it was run: (§2)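 Assayed in the NCI 60 human cancer cell line panel under the Developmental Therapeutics Program protocol. For each line, dose–response curves were plotted against log10 drug concentration. In the one-dose screen at 10^-5 M, growth was given as percent of untreated control cells, and mean graph midpoint values were averaged.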

DU-145 = assay: Growth inhibition of human DU145 cells; how it was run: as §1
NCI-H322M = assay: Growth inhibition of human NCI-H322M cells; how it was run: as §1
SF-295 = assay: Growth inhibition of human SF295 cells; how it was run: as §2
UO-31 = assay: Growth inhibition of human UO31 cells; how it was run: as §2
NCI/ADR-RES = assay: Growth inhibition of human NCI/ADR-RES cells; how it was run: as §1
SK-MEL-5 = assay: Growth inhibition of human SK-MEL-5 cells; how it was run: as §2
HT-29 = assay: Growth inhibition of human HT-29 cells; how it was run: as §1
SN12C = assay: Growth inhibition of human SN12C cells; how it was run: as §2
HCT-116 = assay: Growth inhibition of human HCT116 cells; how it was run: as §1
SNB-75 = assay: Growth inhibition of human SNB75 cells; how it was run: as §2
UACC-257 = assay: Growth inhibition of human UACC257 cells; how it was run: as §2
HCT-15 = assay: Growth inhibition of human HCT15 cells; how it was run: as §1
SR = assay: Growth inhibition of human SR cells; how it was run: as §2
COLO 205 = assay: Growth inhibition of human COLO205 cells; how it was run: as §1
IGROV-1 = assay: Growth inhibition of human IGROV1 cells; how it was run: as §1
SNB-19 = assay: Growth inhibition of human SNB19 cells; how it was run: as §2
SF-268 = assay: Growth inhibition of human SF268 cells; how it was run: as §2
MCF7 = assay: Growth inhibition of human MCF7 cells; how it was run: as §1
BT-549 [2] = assay: Growth inhibition of human BT549 cells; how it was run: as §1
MDA-MB-231 = assay: Growth inhibition of human MDA-MB-231 cells; how it was run: as §1
HOP-62 = assay: Growth inhibition of human HOP62 cells; how it was run: as §1
NCI-H522 = assay: Growth inhibition of human NCI-H522 cells; how it was run: as §1
786-0 = assay: Growth inhibition of human 786-0 cells; how it was run: as §1
NCI-H460 = assay: Growth inhibition of human NCI-H460 cells; how it was run: as §1
HOP-92 = assay: Growth inhibition of human HOP92 cells; how it was run: as §1
OVCAR-8 = assay: Growth inhibition of human OVCAR8 cells; how it was run: as §1
CAKI-1 = assay: Growth inhibition of human Caki1 cells; how it was run: as §1
LOX IMVI = assay: Growth inhibition of human LOXIMVI cells; how it was run: as §1
ACHN = assay: Growth inhibition of human ACHN cells; how it was run: as §1
NCI-H226 = assay: Growth inhibition of human NCI-H226 cells; how it was run: as §1
Malme-3M = assay: Growth inhibition of human MALME-3M cells; how it was run: as §1
OVCAR-5 = assay: Growth inhibition of human OVCAR5 cells; how it was run: as §1
[3] = read-out: LC50 (the source's name)

SMILES: Cc1ccc(-c2nc3ccc4c(c3[nH]2)C(=O)c2ccccc2C4=O)cc1
- growth at 10 µM (BT-549 [1]): 94.1%

SMILES: CCc1nc2ccc3c(c2[nH]1)C(=O)c1ccccc1C3=O
- GI50 (KM12): 7.69 µM
- TGI (KM12): > 100 µM
- CC50 (KM12; [3]): > 100 µM
- GI50 (HCC 2998): 18.8 µM
- TGI (HCC 2998): > 100 µM
- CC50 (HCC 2998; [3]): > 100 µM
- GI50 (M14): 7.42 µM
- TGI (M14): > 100 µM
- CC50 (M14; [3]): > 100 µM
- GI50 (MDA-MB-435): 30.3 µM
- TGI (MDA-MB-435): > 100 µM
- CC50 (MDA-MB-435; [3]): > 100 µM
- GI50 (UACC-62): 8.09 µM
- TGI (UACC-62): > 100 µM
- CC50 (UACC-62; [3]): > 100 µM
- GI50 (DU-145): 9.43 µM
- TGI (DU-145): > 100 µM
- CC50 (DU-145; [3]): > 100 µM
- GI50 (NCI-H322M): 4.87 µM
- TGI (NCI-H322M): > 100 µM
- CC50 (NCI-H322M; [3]): > 100 µM
- GI50 (SF-295): 4.15 µM
- TGI (SF-295): > 100 µM
- CC50 (SF-295; [3]): > 100 µM
- GI50 (UO-31): 1.33 µM
- TGI (UO-31): > 100 µM
- CC50 (UO-31; [3]): > 100 µM
- GI50 (NCI/ADR-RES): 18.9 µM
- TGI (NCI/ADR-RES): > 100 µM
- CC50 (NCI/ADR-RES; [3]): > 100 µM
- GI50 (SK-MEL-5): 12.7 µM
- TGI (SK-MEL-5): 59.1 µM
- CC50 (SK-MEL-5; [3]): > 100 µM
- GI50 (HT-29): 16.1 µM
- TGI (HT-29): > 100 µM
- CC50 (HT-29; [3]): > 100 µM
- GI50 (SN12C): 13.6 µM
- TGI (SN12C): > 100 µM
- CC50 (SN12C; [3]): > 100 µM
- GI50 (HCT-116): 5.9 µM
- TGI (HCT-116): > 100 µM
- CC50 (HCT-116; [3]): > 100 µM
- GI50 (SNB-75): 62.5 µM
- TGI (SNB-75): > 100 µM
- CC50 (SNB-75; [3]): > 100 µM
- GI50 (UACC-257): 47.2 µM
- TGI (UACC-257): > 100 µM
- CC50 (UACC-257; [3]): > 100 µM
- GI50 (HCT-15): 3.39 µM
- TGI (HCT-15): > 100 µM
- CC50 (HCT-15; [3]): > 100 µM
- GI50 (SR): 6.71 µM
- TGI (SR): > 100 µM
- CC50 (SR; [3]): > 100 µM
- GI50 (COLO 205): 8.95 µM
- TGI (COLO 205): > 100 µM
- CC50 (COLO 205; [3]): > 100 µM
- GI50 (IGROV-1): 1.54 µM
- TGI (IGROV-1): 14.8 µM
- CC50 (IGROV-1; [3]): > 100 µM
- GI50 (SNB-19): 18.1 µM
- TGI (SNB-19): > 100 µM
- CC50 (SNB-19; [3]): > 100 µM
- GI50 (SF-268): 20.3 µM
- TGI (SF-268): > 1000 µM
- CC50 (SF-268; [3]): > 100 µM
- GI50 (MCF7): 13 µM
- TGI (MCF7): > 100 µM
- CC50 (MCF7; [3]): > 100 µM
- GI50 (BT-549 [2]): 9.3 µM
- TGI (BT-549 [2]): > 100 µM
- GI50 (MDA-MB-231): 8.86 µM
- TGI (MDA-MB-231): > 100 µM
- GI50 (HOP-62): 32.2 µM
- TGI (HOP-62): > 100 µM
- CC50 (HOP-62; [3]): > 100 µM
- GI50 (NCI-H522): 28.3 µM
- TGI (NCI-H522): > 100 µM
- CC50 (NCI-H522; [3]): > 100 µM
- GI50 (786-0): 43.6 µM
- TGI (786-0): > 100 µM
- CC50 (786-0; [3]): > 100 µM
- GI50 (NCI-H460): 5.27 µM
- TGI (NCI-H460): > 100 µM
- CC50 (NCI-H460; [3]): > 100 µM
- GI50 (HOP-92): 9.84 µM
- TGI (HOP-92): 7.58 µM
- CC50 (HOP-92; [3]): > 100 µM
- GI50 (OVCAR-8): 23.2 µM
- TGI (OVCAR-8): > 100 µM
- CC50 (OVCAR-8; [3]): > 100 µM
- GI50 (CAKI-1): 1.17 µM
- TGI (CAKI-1): > 100 µM
- CC50 (CAKI-1; [3]): > 100 µM
- GI50 (LOX IMVI): 4.56 µM
- TGI (LOX IMVI): > 100 µM
- CC50 (LOX IMVI; [3]): > 100 µM
- GI50 (ACHN): 3.29 µM
- TGI (ACHN): > 100 µM
- CC50 (ACHN; [3]): > 100 µM
- GI50 (NCI-H226): 2.46 µM
- TGI (NCI-H226): > 100 µM
- CC50 (NCI-H226; [3]): > 100 µM
- GI50 (Malme-3M): 8.55 µM
- TGI (Malme-3M): > 100 µM
- CC50 (Malme-3M; [3]): > 100 µM
- GI50 (OVCAR-5): 77.4 µM
- TGI (OVCAR-5): > 100 µM
- CC50 (OVCAR-5; [3]): > 100 µM
